KCNK3 inh: human KCNK3 channel inhibitors, primary screen, CHO cells, FluxOR thallium flux, B-score; B-score at 10 µM; FluxOR fluorescence; hits give low values; hit rate 0.84% among 340,000;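 active means B-score under library mean minus 4 SD, starting fluorescence ratio at most library mean plus 5 SD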;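 further: more negative B-score means stronger inhibition of thallium flux through KCNK3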
KCNQ1 pot: potentiators or activators of KCNQ1 channel, primary screen, cell-based, thallium flux, high-throughput. Potassium voltage-gated channel subfamily KQT member 1 (Homo sapiens), P51787. CHO-K1 KCNQ1, thallium flux FluxOR fluorescence; hits give high values. B-score at 10 µM. hit rate 0.35% among 310,000. AID 2648, 2010;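 active means fluorescence ratio B-score, a plate-corrected score, at least three library SD, with initial intensity B-score within 5 SD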
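Assay system: CHO-K1 cells stably expressing KCNQ1. Medium: assay buffer for compound exposure, DMSO matched across wells. Timing: 37 °C overnight plating, 90-min dark dye load, 20-min compound pretreatment. Signal: kinetic FluxOR fluorescence, 10 s baseline plus 110 s post-stimulus.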
KCNK9 inh: KCNK9 potassium channel inhibitors, primary screen, HEK293 cells, thallium flux; B-score at 10 µM; hit rate 1.2% among 310,000; Potassium channel subfamily K member 9 (Homo sapiens), Q9NPC2; AID 488922, 2010; FluxOR thallium flux fluorescence; hits give low values;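 active means ratio B-score over 3 SD below the library mean, with starting fluorescence within 5 SD of its mean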;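 further: negative B-score means less thallium flux so channel inhibition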
Kir21 block: inhibitors of mouse Kir2.1 inward-rectifier potassium channel; HEK293-Kir2.1, FluxOR thallium flux fluorescence; hits give low values; B-score at 10 µM; hit rate 0.85% among 310,000;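 active means fluorescence ratio B-score at or below minus 3 SD of library scores, with starting-brightness B-score within 2 SD, cut at about -4.2 in these data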;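 further: channel flux triggered by added potassium and thallium sulfate stimulus; B-score of peak minus minimum fluorescence over baseline after thallium stimulus; more negative B-score means stronger Kir2.1 block with less thallium influx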
Target sequence (P35561 whole entry, looked up): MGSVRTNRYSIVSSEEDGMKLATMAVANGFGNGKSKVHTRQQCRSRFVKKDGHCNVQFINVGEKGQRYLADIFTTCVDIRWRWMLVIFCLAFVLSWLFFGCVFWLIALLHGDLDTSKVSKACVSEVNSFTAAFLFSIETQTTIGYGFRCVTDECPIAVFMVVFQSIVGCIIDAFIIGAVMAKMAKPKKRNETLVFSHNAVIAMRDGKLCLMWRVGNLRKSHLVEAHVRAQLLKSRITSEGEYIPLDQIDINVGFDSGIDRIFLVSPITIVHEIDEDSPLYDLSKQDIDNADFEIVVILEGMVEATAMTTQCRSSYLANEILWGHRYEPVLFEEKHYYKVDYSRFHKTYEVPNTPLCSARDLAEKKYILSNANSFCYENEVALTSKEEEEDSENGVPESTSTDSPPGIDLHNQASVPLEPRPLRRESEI
hERG rescue: hERG rescue from dofetilide block, primary screen, cell-based, CHO-hERG, FluxOR thallium flux, dofetilide IC70 | Voltage-gated inwardly rectifying potassium channel KCNH2 (Homo sapiens), Q12809 | dofetilide IC70 present | activation (rescue from dofetilide block), less the hit threshold, % at 10 µM | hit rate 0.51% among 310,000;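 active means activation above the mean of controls blocked by dofetilide plus 5 SD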;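 further: thallium influx through hERG after potassium depolarization seen as dye fluorescence rise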
KCNQ1 inh: inhibitors of human KCNQ1 channel, primary screen, cell-based, thallium flux, high-throughput | Potassium voltage-gated channel subfamily KQT member 1 (Homo sapiens), P51787 | CHO-K1 KCNQ1, FluxOR thallium flux fluorescence; hits give high values | B-score at 10 µM | hit rate 1.3% among 310,000;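 active means compounds whose thallium flux B-score, printed positive for inhibition, exceeds three library SD while starting fluorescence stays within three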;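 further: channel opened by potassium depolarization with thallium stimulus after 20 min compound exposure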
* hit, by the source's call; i = inactive; nt = no result shown. In the library only some 3.7% were active in any assay of this set; here they are far more common.

SMILES	KCNK3 inh	KCNQ1 pot	KCNK9 inh	Kir21 block	hERG rescue	KCNQ1 inh
COCCn1c(SCC(=O)c2ccccc2)nc2ccccc2c1=O	i	i	i	1.49	-6.2	i
CCOc1cc(CNCCO)cc(Br)c1OCc1ccccc1	i	i	i	-16.2*	-8.4	i
CCOC(=O)N1CCN(C(=O)/C=C/c2cccc([N+](=O)[O-])c2)CC1	i	i	i	0.17	-3.2	i
O=c1cc(/C=C/c2ccccc2)oc2ccccc12	i	i	i	-1.01	-9.3	i
CCCCC(=Nc1ccccc1OC)C1=C(O)CC(c2ccccc2)CC1=O (stereo not drawn)	i	i	i	-1.52	-11.8	7*
COC(=O)N/N=C(\C)c1ccc(-n2ccnc2)cc1	i	i	i	-0.92	-2.8	i
Cc1ccc(S(=O)(=O)N(C)c2ccc(OCC(=O)Nc3nc(-c4ccccc4)cs3)cc2)cc1	i	i	-7.22*	0.16	-12.5	i
Cc1ccc(C2CC(c3ccccc3)=NN2C(=S)Nc2ccccc2)o1 (stereo not drawn)	i	i	i	-1.5	-9.8	6*
CC(Sc1nnc(-c2cccnc2)n1C)C(=O)N1CCOCC1 (stereo not drawn)	i	i	i	-1.1	-13.4	i
Cc1cc(N2CCN(C)CC2)nc(N2CCOCC2)n1	i	i	i	-0.5	8.0*	i
O=S(=O)(c1ccc(Cl)cc1)N1CCCC1c1nc2ccccc2s1 (stereo not drawn)	i	i	i	-4.67*	-11.6	i
CCN1C(=O)c2cccc3c(NC(=O)c4ccccc4)ccc1c23	i	i	i	0.1	-2.5	i
Cc1ccc(NC(=S)NNC(=O)C2CC2c2ccc(C)cc2)cc1 (stereo not drawn)	i	i	i	-1.17	-6.0	i
COc1ccc(Nc2n[nH]c(N)c2C(N)=O)cc1	i	i	i	-0.29	-6.3	i
CC(C)NS(=O)(=O)c1ccc(NC(=O)NC2CCCCC2)cc1	i	i	i	0.73	-6.0	i
COC(=O)c1cc(C)sc1NC(=O)CN1CCN(C(=O)C2CCCO2)CC1 (stereo not drawn)	i	i	i	0.01	-12.5	i
CN(C)S(=O)(=O)c1ccc(=S)[nH]c1	i	i	i	1.07	-9.5	i
COc1cccc(OCCOc2ccc(/C=C3\C(=N)N4N=C(S(C)(=O)=O)SC4=NC3=O)cc2OC)c1	i	i	i	1.21	-11.9	i
COc1ccc(CCn2c(S)nc3ccccc3c2=O)cc1	i	8*	i	0.06	3.9	i
COc1ccc(Nc2oc(COc3ccccc3F)nc2C#N)cc1	i	i	-7.95*	0.38	-9.6	i
Cc1ccc(OCC(=O)NC(=S)Nc2ccc(Br)c(C)n2)cc1	i	i	i	-0.95	-6.8	i
CCCCc1cc(=O)oc2c3c(cc(OCC(=O)NCCCO)c12)OC(C)(C)CC3	i	i	i	-0.93	-0.9	i
CCCCNC(=O)O[C@H]1C[C@@H]2CCN3C(=O)CCC(C)(C)[C@H](C1)[C@H]23	i	i	i	-0.81	-4.2	i
CC(=O)NC1=C(NC2CCS(=O)(=O)C2)C(=O)c2ccccc2C1=O (stereo not drawn)	i	12*	i	-1.51	3.3	i
N#Cc1ccccc1NC(=O)c1ccc2c(c1)OCCO2	i	i	i	0.33	-6.7	i
SMILES	KCNK3 inh	KCNQ1 pot	KCNK9 inh	Kir21 block	hERG rescue	KCNQ1 inh
O=C(N/N=C/c1c(O)ccc2ccccc12)c1ccc(Br)o1	i	i	i	0.55	-15.1	6*
CCOc1ccc(S(=O)(=O)NCCC(=O)NCC(c2ccco2)N2CCCCC2)cc1 (stereo not drawn)	i	nt	nt	nt	nt	nt
CC(C)C1Cc2c(sc(NC(=S)NC(=O)c3ccccc3)c2C#N)CO1 (stereo not drawn)	i	i	i	0.27	-11.1	i
Cc1[nH]n(-c2nc(-c3ccc(Cl)cc3)cs2)c(=O)c1N=Nc1ccc(O)cc1	i	i	i	0.08	-7.9	8*
CCOc1ccc(C=NC23CN4CN(CN(C4)C2)C3)cc1	i	i	i	-0.43	12.2*	i
N#C/C(=C\c1ccc([N+](=O)[O-])o1)c1nc2ccccc2[nH]1	nt	i	i	-1.97	-12.3	6*
CCN1CCc2c(sc(NC(=O)c3ccc(S(=O)(=O)N4CCCCCC4)cc3)c2C(=O)NC)C1	i	i	i	-0.95	-7.3	i
COc1ccc(CCC(C)NCC(C)c2ccccc2)cc1 (stereo not drawn)	i	i	i	-4.44*	-1.7	i
COc1ccccc1COC(=O)c1cccc(S(=O)(=O)N2CCCC2)c1	-9.56*	nt	nt	nt	nt	nt
CCOc1ccc(S(=O)(=O)NNC(=S)Nc2ccc(Br)cc2)cc1	i	i	i	3.47	-7.0	i
S=c1nc[nH]c2c1sc1nc(-c3ccccc3)c3c(c12)CCCC3	i	60*	i	-0.56	51.9*	i
CC(C)(C)OC(=O)C[C@H]1C/C=C\C[C@H](CC(=O)N[C@@H](CO)Cc2ccccc2)C(=O)N[C@H](C(C)(C)C)COC1=O	i	nt	nt	nt	nt	nt
c1ccc(OCCOCCN2CCc3ccccc3C2)cc1	i	i	i	0.09	-7.9	i
COc1ccc(CCN2C(=O)CSC2=S)cc1OC	i	i	i	0.96	4.7*	i
Cc1ccc(-c2[nH]ncc2/C=N/n2c(COc3ccccc3)nc3ccccc3c2=O)cc1	i	i	i	1.43	-17.9	i
Cc1cc(C(=O)NNC(=O)c2ccc(C(F)(F)F)cc2)no1	i	i	i	-0.28	-4.1	i
Cc1ccc(C)c(S(=O)(=O)C(C#N)c2nc3ccccc3nc2N2CCCC2)c1 (stereo not drawn)	i	i	-8.08*	-0.54	-10.9	i
S=C(NCCc1ccccc1)N/N=C/c1c(Cl)cccc1Cl	i	i	i	0.46	11.0*	i
COc1ccc(N(C)C(=O)c2ccc3nc(-c4ccccc4)c(-c4ccccc4)nc3c2)cc1	i	i	-7.36*	-1.04	-9.7	9*
CCN1CCN(CCNC(=O)c2ccc(/C=C3/Sc4ccccc4N(Cc4ccccc4C)C3=O)cc2)CC1	i	i	i	-5.57*	-34.4	14*
